This passage reports IC50 results from ChEMBL document CHEMBL1148652, “Design of potent, orally available antagonists of the transient receptor potential vanilloid 1. Structure-activity relationships of 2-piperazin-1-yl-1H-benzimidazoles” (J Med Chem, 2006).

Where “and” joins values, the source holds several entries; their conditions need not be identical. Equal entries are not always repeated.

Assay [1] deals with T1, Transient receptor potential cation channel subfamily V member 1 (Rattus norvegicus, UniProt O35433). Nature of the assay: Antagonist activity against capsaicin-induced 45calcium ion uptake in CHO cells expressing rat TRPV1. Format: functional, cell-based. A digest of the protocol: (§1)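 CHO cells recombinantly expressing rat TRPV1; inhibition of 45Ca2+ uptake triggered by capsaicin or by acid, pH 5. Functional IC50 in nM, averaged over at least two independent experiments, each with three replicates per concentration.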

Assay [2] deals with T1, Transient receptor potential cation channel subfamily V member 1. Description: Antagonist activity against acid-induced 45calcium ion uptake in CHO cells expressing rat TRPV1 at pH5. Format: functional, cell-based. A digest of the protocol:
as §1

T1 sequence (O35433 whole entry): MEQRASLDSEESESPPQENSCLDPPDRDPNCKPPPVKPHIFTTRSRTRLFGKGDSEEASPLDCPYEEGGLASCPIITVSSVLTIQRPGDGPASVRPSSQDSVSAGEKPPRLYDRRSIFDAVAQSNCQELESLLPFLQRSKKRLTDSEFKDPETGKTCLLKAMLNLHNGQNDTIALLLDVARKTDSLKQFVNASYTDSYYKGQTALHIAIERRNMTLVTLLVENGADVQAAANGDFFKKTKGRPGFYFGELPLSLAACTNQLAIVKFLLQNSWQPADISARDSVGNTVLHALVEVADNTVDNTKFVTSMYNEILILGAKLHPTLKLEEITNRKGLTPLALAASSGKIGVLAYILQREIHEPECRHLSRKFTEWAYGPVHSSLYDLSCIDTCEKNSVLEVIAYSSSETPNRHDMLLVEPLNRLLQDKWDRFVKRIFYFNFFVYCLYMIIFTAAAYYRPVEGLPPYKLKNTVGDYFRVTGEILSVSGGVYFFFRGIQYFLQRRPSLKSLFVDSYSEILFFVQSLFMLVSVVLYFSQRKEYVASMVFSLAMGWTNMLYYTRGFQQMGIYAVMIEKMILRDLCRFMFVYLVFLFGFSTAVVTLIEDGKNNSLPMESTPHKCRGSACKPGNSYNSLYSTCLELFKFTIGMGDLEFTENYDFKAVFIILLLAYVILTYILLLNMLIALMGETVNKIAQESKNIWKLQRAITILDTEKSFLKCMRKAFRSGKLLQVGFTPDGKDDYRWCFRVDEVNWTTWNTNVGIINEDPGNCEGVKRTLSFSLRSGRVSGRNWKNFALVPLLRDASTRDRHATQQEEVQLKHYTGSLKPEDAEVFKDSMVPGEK

In general, IC50 refers to the midpoint of a concentration-inhibition curve. In the case of `CN(C)c1ccc(-c2cc(C(F)(F)F)cc3[nH]c(N4CCN(c5ncccc5C(F)(F)F)CC4)nc23)cc1`, the IC50 in assay [1] came out at 108 nM; in assay [2], 69 nM.

Consider `N#Cc1ccc2[nH]c(N3CCN(c4ncccc4C(F)(F)F)CC3)nc2c1`, for which the figures for the IC50 in assay [1] and in assay [2] were 3300 nM and above 4000 nM, respectively.

Take `COC(=O)c1cnc(N2CCN(c3nc4c(-c5cc(F)c(F)c(F)c5)cc(C(F)(F)F)cc4[nH]3)[C@H](C)C2)c(Cl)c1`: the 50% inhibitory concentration (IC50) in assay [1] and in assay [2] was 0.3 nM throughout.

For the compound `FC(F)(F)c1ccc2[nH]c(N3CCN(c4ccncc4C(F)(F)F)CC3)nc2c1`, the IC50 was 2380 nM in assay [1] and 2850 nM in assay [2].

Consider `FC(F)(F)c1ccc(CNc2cc3[nH]c(N4CCN(c5ncccc5C(F)(F)F)CC4)nc3cc2C(F)(F)F)cc1`, for which the IC50 came out at 94 nM in assay [1] and 141 nM in assay [2].

For `C[C@@H]1CN(c2ncc(NC(=O)CO)cc2Cl)CCN1c1nc2c(-c3ccc(F)cc3)cc(C(F)(F)F)cc2[nH]1`, the IC50 in assay [1] amounted to 30 nM; in assay [2], 9.2 nM.

On to `C[C@H](O)c1cnc(N2CCN(c3nc4c(-c5cc(F)c(F)c(F)c5)cc(C(F)(F)F)cc4[nH]3)[C@H](C)C2)c(Cl)c1`, for which the IC50 in assay [1] was 2.6 nM; in assay [2], 3 nM.

With `CC(C)(C)c1ccc2nc(N3CCN(c4ncccc4Cl)CC3)[nH]c2c1`, the IC50 is 87 nM in assay [1] and 310 nM in assay [2].

Consider `FC(F)(F)c1cc(-c2cnccn2)c2nc(N3CCN(c4ncccc4C(F)(F)F)CC3)[nH]c2c1`, for which the results for the IC50 in assay [1] and in assay [2] were 129 nM and 51 nM, respectively.

Consider `CC(O)c1cnc(N2CCN(c3nc4ccc(C(F)(F)F)cc4[nH]3)CC2)c(Cl)c1` (racemic), for which the IC50 worked out at 461 nM in assay [1] and 652 nM in assay [2].

For `CNC(=O)c1cnc(N2CCN(c3nc4ccc(C(F)(F)F)cc4[nH]3)CC2)c(Cl)c1`, the results for the IC50 in assay [1] and in assay [2] were 493 nM and above 40000 nM, respectively.

For `C[C@H]1CN(c2ncccc2Br)CCN1c1nc2c(-c3cc(F)c(F)c(F)c3)cc(C(F)(F)F)cc2[nH]1`, the values for the IC50 in assay [1] and in assay [2] were 104 nM and 75 nM, respectively.

For the compound `FC(F)(F)c1cc(C(F)(F)F)c2[nH]c(N3CCN(c4ncccc4C(F)(F)F)CC3)nc2c1`, the IC50 in assay [1] amounted to 325 nM; in assay [2], 120 nM.

Consider `Nc1cc(C(F)(F)F)cc2[nH]c(N3CCN(c4ncccc4C(F)(F)F)CC3)nc12`, for which, in assay [2], the IC50 was above 4000 nM.

Regarding `CC(C)(C)c1ccc2[nH]c(N3CCN(c4ncccc4C(F)(F)F)CC3)nc2c1`, the IC50 in assay [1] is 183 nM; in assay [2], 282 nM.

Regarding `FC(F)(F)c1ccc2[nH]c(N3CCN(c4cccc(C(F)(F)F)n4)CC3)nc2c1`, the IC50 in assay [1] and in assay [2] was above 40000 nM each time.

Consider `FC(F)(F)c1ccc2nc(N3CCN(c4c(Cl)cncc4Cl)CC3)[nH]c2c1`, for which the IC50 in assay [1] turned out to be 1370 nM; in assay [2], 1990 nM.

`FC(F)(F)Oc1cccc(-c2cc(C(F)(F)F)cc3[nH]c(N4CCN(c5ncccc5C(F)(F)F)CC4)nc23)c1`: the IC50 was 26 nM in assay [1] and 21 nM in assay [2].

With `C[C@@H]1CN(c2ncc(Br)cc2Cl)CCN1c1nc2c(-c3cc(F)c(F)c(F)c3)cc(C(F)(F)F)cc2[nH]1`, the IC50 came to 3.4 nM in assay [1] and 3.3 nM in assay [2].

On to `FC(F)(F)c1cc(C2CCC(C(F)(F)F)CC2)c2nc(N3CCN(c4ncccc4C(F)(F)F)CC3)[nH]c2c1` (stereo not given), for which the results for the IC50 in assay [1] and in assay [2] were 10 nM and 9 nM, respectively.

Take `C[C@H]1CN(c2nc3c(-c4cc(F)c(F)c(F)c4)cc(C(F)(F)F)cc3[nH]2)CCN1c1ncccc1Br`: the IC50 in assay [1] was 767 nM; in assay [2], 254 nM.

`FC(F)(F)c1ccc2nc(N3CCN(c4ncccc4C(F)(F)F)CC3)n(Cc3ccccc3)c2c1`: the IC50 in assay [1] is 577 nM; in assay [2], 151 nM and 157 nM.

On to `CC[C@@H]1CN(c2ncccc2C(F)(F)F)CCN1c1nc2cc(C(F)(F)F)ccc2[nH]1`, for which the IC50 in assay [1] was 648 nM; in assay [2], above 4000 nM.

With `FC(F)(F)c1ccc(-c2cc(C(F)(F)F)cc3[nH]c(N4CCN(c5ncccc5C(F)(F)F)CC4)nc23)cc1`, the IC50 worked out at 51 nM in assay [1] and 37 nM in assay [2].

With `FC(F)(F)c1cc(/C=C/c2ccccc2)c2[nH]c(N3CCN(c4ncccc4C(F)(F)F)CC3)nc2c1`, the IC50 amounted to 185 nM in assay [1] and 140 nM in assay [2].

As to `FC(F)(F)c1cccnc1N1CCN(c2nc3ccc(Cl)cc3[nH]2)CC1`, the IC50 is 1130 nM in assay [1] and 17300 nM in assay [2].

Regarding `FC(F)(F)c1ccc2[nH]c(N3CCN(c4c(Cl)cccc4Cl)CC3)nc2c1`, the IC50 is above 40000 nM in assay [1] and 1270 nM in assay [2].

On to `FC(F)(F)c1ccc2[nH]c(N3CCN(c4ncccc4Cl)CC3)nc2c1`, for which the IC50 in assay [1] was found to be 309 nM; in assay [2], 705 nM.

Consider `C=Cc1cnc(N2CCN(c3nc4c(-c5cc(F)c(F)c(F)c5)cc(C(F)(F)F)cc4[nH]3)[C@H](C)C2)c(Cl)c1`, for which the results for the IC50 in assay [1] and in assay [2] were 1.3 nM and 1.7 nM, respectively.

Turning to `C[C@@H]1CN(c2ncc(N)cc2Cl)CCN1c1nc2c(-c3ccc(F)cc3)cc(C(F)(F)F)cc2[nH]1`, the IC50 in assay [1] amounted to 98 nM; in assay [2] it was 33 nM.

For `FC(F)(F)c1cc(-c2cccs2)c2[nH]c(N3CCN(c4ncccc4C(F)(F)F)CC3)nc2c1`, the results for the IC50 in assay [1] and in assay [2] were 373 nM and 221 nM, respectively.

As to `C[C@@H]1CN(c2ncc(C(=O)O)cc2Cl)CCN1c1nc2c(-c3cc(F)c(F)c(F)c3)cc(C(F)(F)F)cc2[nH]1`, the results for the IC50 in assay [1] and in assay [2] were 46 nM and 27 nM, respectively.

For `Cc1ccc2[nH]c(N3CCN(c4ncccc4C(F)(F)F)CC3)nc2c1`, in assay [2], the IC50 is above 4000 nM.

As for `COC(=O)c1ccc2nc(N3CCN(c4ncccc4C(F)(F)F)CC3)[nH]c2c1`, the IC50 in assay [1] was 1230 nM; in assay [2], above 4000 nM.

For the compound `FC(F)(F)c1cc(N2CCOCC2)c2[nH]c(N3CCN(c4ncccc4C(F)(F)F)CC3)nc2c1`, the results for the IC50 in assay [1] and in assay [2] were 50 nM and 95 nM, respectively.

With `C[C@@H]1CN(c2ncc([C@@H](C)O)cc2Cl)CCN1c1nc2c(-c3cc(F)c(F)c(F)c3)cc(C(F)(F)F)cc2[nH]1`, the results for the IC50 in assay [1] and in assay [2] were 0.6 nM and 2.3 nM, respectively.

Consider `FC(F)(F)c1ccc2[nH]c(N3CCN(c4ncccc4I)CC3)nc2c1`, for which the IC50 was found to be 221 nM in assay [1] and 310 nM in assay [2].

In the case of `FC(F)(F)c1cc(-c2nccs2)c2nc(N3CCN(c4ncccc4C(F)(F)F)CC3)[nH]c2c1`, the IC50 stood at 688 nM in assay [1] and 454 nM in assay [2].

As to `CC(O)c1cnc(N2CCN(c3nc4c(-c5cc(F)c(F)c(F)c5)cc(C(F)(F)F)cc4[nH]3)[C@H](C)C2)c(C(F)(F)F)c1` (mixture of isomers), the IC50 in assay [1] was determined as 1.5 nM; in assay [2], 1 nM.

Consider `Fc1ccc2[nH]c(N3CCN(c4ncccc4C(F)(F)F)CC3)nc2c1`, for which the IC50 in assay [1] and in assay [2] was above 4000 nM throughout.

As for `FC(F)(F)c1ccnc(N2CCN(c3nc4cc(C(F)(F)F)ccc4[nH]3)CC2)c1`, the concentration for half-maximal inhibition (IC50) in assay [1] was above 5640 nM; in assay [2], 11900 nM.

Turning to `FC(F)(F)c1cccnc1N1CCN(c2nc3ccc(Br)cc3[nH]2)CC1`, the IC50 stood at 123 nM in assay [1] and 194 nM in assay [2].

Take `FC(F)(F)c1cc(-c2cc3ccccc3s2)c2nc(N3CCN(c4ncccc4C(F)(F)F)CC3)[nH]c2c1`: the IC50 is 26 nM in assay [1] and 22 nM in assay [2].

For `Fc1ccc(Cc2cc(C(F)(F)F)cc3[nH]c(N4CCN(c5ncccc5C(F)(F)F)CC4)nc23)cc1F`, the results for the IC50 in assay [1] and in assay [2] were 71 nM and 52 nM, respectively.

Regarding `FC(F)(F)c1ccc2[nH]c(N3CCN(c4ncccc4C(F)(F)F)CC3)nc2n1`, the figures for the IC50 in assay [1] and in assay [2] were 1090 nM and 1410 nM, respectively.

Take `FC(F)(F)c1ccc2nc(N3CCN(c4ncccc4C(F)(F)F)CC3)[nH]c2c1`: the IC50 in assay [2] worked out at 301 nM.

With `FC(F)(F)c1ccc(N2CCN(c3nc4cc(C(F)(F)F)ccc4[nH]3)CC2)nc1`, the 50% inhibitory concentration (IC50) in assay [1] is 11300 nM; in assay [2], above 40000 nM.

As to `C[C@@H]1CN(c2nc3c(-c4cc(F)c(F)c(F)c4)cc(C(F)(F)F)cc3[nH]2)CCN1c1ncccc1Br`, the IC50 in assay [1] amounted to 4.3 nM; in assay [2], 1.8 nM.

As to `OCc1cnc(N2CCN(c3nc4ccc(C(F)(F)F)cc4[nH]3)CC2)c(Cl)c1`, the concentration for half-maximal inhibition (IC50) was 64 nM in assay [1] and 98 nM in assay [2].

As to `C[C@@H]1CN(c2ncc(CO)cc2C(F)(F)F)CCN1c1nc2c(-c3cc(F)c(F)c(F)c3)cc(C(F)(F)F)cc2[nH]1`, the 50% inhibitory concentration (IC50) stood at 1.4 nM in assay [1] and 0.7 nM in assay [2].

Turning to `C[C@@H]1CN(c2ncc(CO)cc2Cl)CCN1c1nc2c(NCc3ccccc3)cc(C(F)(F)F)cc2[nH]1`, the IC50 in assay [1] stood at 7 nM; in assay [2] it was 6.7 nM.

With `C[C@@H]1CN(c2ncc(C(O)c3ccccc3)cc2C(F)(F)F)CCN1c1nc2c(-c3cc(F)c(F)c(F)c3)cc(C(F)(F)F)cc2[nH]1` (stereo not given in full), the IC50 worked out at 2.8 nM in assay [1] and 3.7 nM in assay [2].

As to `Cc1cccnc1N1CCN(c2nc3ccc(C(F)(F)F)cc3[nH]2)CC1`, the values for the IC50 in assay [1] and in assay [2] were 402 nM and 1140 nM, respectively.

For the compound `C[C@@H]1CN(c2ncc(CO)cc2Cl)CCN1c1nc2cc(C(F)(F)F)cc(NC(=O)OC(C)(C)C)c2[nH]1`, the IC50 in assay [1] amounted to 2.1 nM; in assay [2], 1.1 nM.

Consider `C[C@@H]1CN(c2ncccc2Br)CCN1c1nc2c(-c3cc(F)c(F)c(F)c3)cc(C(F)(F)F)cc2[nH]1`, for which the 50% inhibitory concentration (IC50) in assay [1] was determined as 6.7 nM; in assay [2] it was 2.6 nM.

Turning to `C[C@@H]1CN(c2ncccc2C(F)(F)F)CCN1c1nc2ccc(C(F)(F)F)cc2[nH]1`, the IC50 came to 48 nM in assay [1] and 35 nM in assay [2].

Take `FC(F)(F)c1cnc2nc(N3CCN(c4ncccc4C(F)(F)F)CC3)[nH]c2c1`: the IC50 turned out to be 1550 nM in assay [1] and 884 nM in assay [2].

In the case of `CC(=O)c1cnc(N2CCN(c3nc4cc(C(F)(F)F)ccc4[nH]3)CC2)c(Cl)c1`, the IC50 in assay [1] turned out to be 581 nM; in assay [2], 832 nM.

On to `CC(C)(C)c1ccc(-c2cc(C(F)(F)F)cc3[nH]c(N4CCN(c5ncccc5C(F)(F)F)CC4)nc23)cc1`, for which the IC50 in assay [2] came to 4 nM.

Consider `CCC[C@@H]1CN(c2ncccc2C(F)(F)F)CCN1c1nc2cc(C(F)(F)F)ccc2[nH]1`, for which, in assay [2], the IC50 is above 4000 nM.
